Drawing on ChEMBL document CHEMBL3352121, “Modulation of Activity Profiles for Largazole-Based HDAC Inhibitors through Alteration of Prodrug Properties” (ACS Med Chem Lett, 2014), this text covers IC50 and inhibition for two molecules.

The target of one assay is Histone deacetylase 4 (Homo sapiens, UniProt P56524). Kind of assay: Inhibition of HDAC4 (unknown origin) incubated for 30 mins in presence of BSA and DTT by fluorescence assay. The gist of the method:
(§1)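 Purified HDAC isoforms were tested up to a maximum of 1 μM. IC50 values are averages of duplicate experiments. Disulfide compounds were pretreated with DTT to reduce the disulfide bond.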

Another assay addresses T1, Histone deacetylase 7 (Homo sapiens, UniProt Q8WUI4).
T1 sequence (Q8WUI4 whole entry): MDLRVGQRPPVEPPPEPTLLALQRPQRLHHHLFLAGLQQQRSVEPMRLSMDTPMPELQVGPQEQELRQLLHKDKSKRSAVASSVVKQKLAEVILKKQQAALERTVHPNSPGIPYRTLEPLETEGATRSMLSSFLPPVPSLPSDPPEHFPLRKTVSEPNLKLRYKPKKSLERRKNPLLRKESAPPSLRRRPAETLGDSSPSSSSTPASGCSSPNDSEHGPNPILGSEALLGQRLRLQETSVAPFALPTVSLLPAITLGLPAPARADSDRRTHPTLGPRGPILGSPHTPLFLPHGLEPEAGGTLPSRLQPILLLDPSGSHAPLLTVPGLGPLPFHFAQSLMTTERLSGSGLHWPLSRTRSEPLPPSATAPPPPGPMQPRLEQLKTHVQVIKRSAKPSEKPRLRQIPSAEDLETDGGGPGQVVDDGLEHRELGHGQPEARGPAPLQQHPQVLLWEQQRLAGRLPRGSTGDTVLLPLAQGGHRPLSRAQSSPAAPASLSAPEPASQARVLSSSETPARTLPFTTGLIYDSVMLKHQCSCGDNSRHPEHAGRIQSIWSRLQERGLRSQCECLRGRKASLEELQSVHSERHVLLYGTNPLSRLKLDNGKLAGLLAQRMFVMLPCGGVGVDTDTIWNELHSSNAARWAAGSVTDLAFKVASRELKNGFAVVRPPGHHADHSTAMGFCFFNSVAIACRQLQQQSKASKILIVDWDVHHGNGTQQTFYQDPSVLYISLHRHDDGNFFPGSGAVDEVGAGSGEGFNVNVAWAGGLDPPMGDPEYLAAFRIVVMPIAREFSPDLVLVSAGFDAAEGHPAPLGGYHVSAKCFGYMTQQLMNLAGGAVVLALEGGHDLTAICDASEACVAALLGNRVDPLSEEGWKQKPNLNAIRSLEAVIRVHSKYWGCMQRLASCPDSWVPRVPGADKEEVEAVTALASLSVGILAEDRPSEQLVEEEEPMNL
As to the kind of experiment: Inhibition of HDAC7 (unknown origin) incubated for 30 mins in presence of BSA and DTT by fluorescence assay. The gist of the method:
as §1

In assay [1] the target is T2, Histone deacetylase 8 (Homo sapiens) (UniProt Q9BY41).
T2 sequence (whole entry): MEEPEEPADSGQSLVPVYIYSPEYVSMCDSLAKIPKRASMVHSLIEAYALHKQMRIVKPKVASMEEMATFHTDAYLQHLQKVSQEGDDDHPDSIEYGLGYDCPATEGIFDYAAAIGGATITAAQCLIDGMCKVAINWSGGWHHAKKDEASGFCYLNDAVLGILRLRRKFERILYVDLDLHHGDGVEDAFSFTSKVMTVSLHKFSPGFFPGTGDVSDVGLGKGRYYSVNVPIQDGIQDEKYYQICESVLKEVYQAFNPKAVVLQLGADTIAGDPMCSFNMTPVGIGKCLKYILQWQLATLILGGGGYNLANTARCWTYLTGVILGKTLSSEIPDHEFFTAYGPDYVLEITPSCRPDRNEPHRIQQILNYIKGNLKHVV
Kind of assay: Inhibition of HDAC8 (unknown origin) at 1 uM incubated for 30 mins in presence of BSA and DTT by fluorescence assay. The gist of the method: as §1

The nature of assay [2]: Antiproliferative activity against human HCT116 cells after 48 hrs in presence of DTT by MTT assay. Type of assay: functional, cell-based. As to conditions: HCT-116, 48 h; call rule not given here. The gist of the method:
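Disulfide compounds were pretreated with DTT to reduce the disulfide bond before testing.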
(In general: Formazan colour is commonly taken as a measure of viable cells.)

Another assay deals with Histone deacetylase 5 (Homo sapiens, UniProt Q9UQL6). As to the kind of experiment: Inhibition of HDAC5 (unknown origin) incubated for 30 mins in presence of BSA and DTT by fluorescence assay. The gist of the method:
as §1

Assay [3] concerns the target T3, Histone deacetylase 7 (Homo sapiens) (UniProt Q8WUI4).
T3 sequence (whole entry): T1 sequence (Q8WUI4 whole entry)
Kind of assay: Inhibition of HDAC7 (unknown origin) at 1 uM incubated for 30 mins in presence of BSA and DTT by fluorescence assay. The gist of the method:
as §1

The next assay has as its target Histone deacetylase 1 (Homo sapiens, UniProt Q13547). As to the kind of experiment: Inhibition of HDAC1 (unknown origin) incubated for 30 mins in presence of BSA and DTT by fluorescence assay.
For assay [4], the target named is Histone deacetylase (Homo sapiens) (UniProt Q13547+O15379+Q9UBN7+Q92769+Q9UQL6+Q8WUI4+Q9BY41+Q96DB2+P56524+Q9UKV0+Q969S8). Kind of assay: Inhibition of HDAC in human HCT116 cells assessed as increase in histone H3 (Lys9/14) hyperacetylation after 8 to 24 hrs by immunoblotting method. Type of assay: cell-based. The settings on record: HCT-116. The gist of the method: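 HCT116 cells were treated across a dose range. Cellular HDAC inhibition was read as histone H3 (Lys9/14) hyperacetylation by immunoblot at 8 and 24 h post-treatment.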

Each structure is given as a SMILES string.

Chain of Histone deacetylase 1 (Q13547 whole entry): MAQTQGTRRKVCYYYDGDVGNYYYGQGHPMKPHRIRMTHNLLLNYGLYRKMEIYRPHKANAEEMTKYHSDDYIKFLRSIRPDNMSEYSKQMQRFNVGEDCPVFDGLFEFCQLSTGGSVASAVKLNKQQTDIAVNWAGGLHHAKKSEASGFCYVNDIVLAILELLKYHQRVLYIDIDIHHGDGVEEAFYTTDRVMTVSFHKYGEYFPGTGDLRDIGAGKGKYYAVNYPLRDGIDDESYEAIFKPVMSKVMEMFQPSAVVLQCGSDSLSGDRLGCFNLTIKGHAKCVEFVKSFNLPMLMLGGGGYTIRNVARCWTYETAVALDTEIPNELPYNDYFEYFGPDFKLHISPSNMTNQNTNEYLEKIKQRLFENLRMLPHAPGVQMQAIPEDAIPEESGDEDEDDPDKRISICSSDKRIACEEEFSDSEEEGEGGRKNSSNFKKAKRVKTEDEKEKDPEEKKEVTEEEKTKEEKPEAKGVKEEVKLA
Chain of Histone deacetylase 5 (Q9UQL6 whole entry): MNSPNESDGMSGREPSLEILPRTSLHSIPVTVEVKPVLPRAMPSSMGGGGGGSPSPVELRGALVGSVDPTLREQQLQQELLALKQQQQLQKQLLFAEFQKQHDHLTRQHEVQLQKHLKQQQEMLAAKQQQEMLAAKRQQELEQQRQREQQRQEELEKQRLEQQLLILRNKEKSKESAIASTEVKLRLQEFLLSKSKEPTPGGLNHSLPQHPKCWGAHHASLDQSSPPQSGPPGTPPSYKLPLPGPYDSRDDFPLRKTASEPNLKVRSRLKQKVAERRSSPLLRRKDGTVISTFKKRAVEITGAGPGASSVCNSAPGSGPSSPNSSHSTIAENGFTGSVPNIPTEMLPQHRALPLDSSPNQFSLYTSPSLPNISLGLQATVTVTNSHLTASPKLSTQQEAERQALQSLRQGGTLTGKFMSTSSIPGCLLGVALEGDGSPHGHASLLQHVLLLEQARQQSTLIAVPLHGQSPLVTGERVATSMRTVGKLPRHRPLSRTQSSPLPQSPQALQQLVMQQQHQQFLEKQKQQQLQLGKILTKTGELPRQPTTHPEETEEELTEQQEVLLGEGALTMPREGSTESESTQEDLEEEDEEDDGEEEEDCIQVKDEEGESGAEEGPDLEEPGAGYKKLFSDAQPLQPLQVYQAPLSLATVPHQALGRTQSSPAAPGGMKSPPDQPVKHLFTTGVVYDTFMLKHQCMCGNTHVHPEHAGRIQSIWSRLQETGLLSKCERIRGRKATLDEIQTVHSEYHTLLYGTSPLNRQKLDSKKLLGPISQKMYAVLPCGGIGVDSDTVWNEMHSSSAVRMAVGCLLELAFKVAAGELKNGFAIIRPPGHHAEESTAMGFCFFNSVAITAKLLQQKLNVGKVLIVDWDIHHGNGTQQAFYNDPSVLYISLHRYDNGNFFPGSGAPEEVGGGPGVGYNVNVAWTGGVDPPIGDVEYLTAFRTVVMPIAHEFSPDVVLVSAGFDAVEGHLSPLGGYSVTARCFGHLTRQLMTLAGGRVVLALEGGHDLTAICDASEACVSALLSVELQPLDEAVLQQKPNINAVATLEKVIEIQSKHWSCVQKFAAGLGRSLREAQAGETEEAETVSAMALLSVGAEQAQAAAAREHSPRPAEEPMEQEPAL
Chain of Histone deacetylase 4 (P56524 whole entry, canonical isoform): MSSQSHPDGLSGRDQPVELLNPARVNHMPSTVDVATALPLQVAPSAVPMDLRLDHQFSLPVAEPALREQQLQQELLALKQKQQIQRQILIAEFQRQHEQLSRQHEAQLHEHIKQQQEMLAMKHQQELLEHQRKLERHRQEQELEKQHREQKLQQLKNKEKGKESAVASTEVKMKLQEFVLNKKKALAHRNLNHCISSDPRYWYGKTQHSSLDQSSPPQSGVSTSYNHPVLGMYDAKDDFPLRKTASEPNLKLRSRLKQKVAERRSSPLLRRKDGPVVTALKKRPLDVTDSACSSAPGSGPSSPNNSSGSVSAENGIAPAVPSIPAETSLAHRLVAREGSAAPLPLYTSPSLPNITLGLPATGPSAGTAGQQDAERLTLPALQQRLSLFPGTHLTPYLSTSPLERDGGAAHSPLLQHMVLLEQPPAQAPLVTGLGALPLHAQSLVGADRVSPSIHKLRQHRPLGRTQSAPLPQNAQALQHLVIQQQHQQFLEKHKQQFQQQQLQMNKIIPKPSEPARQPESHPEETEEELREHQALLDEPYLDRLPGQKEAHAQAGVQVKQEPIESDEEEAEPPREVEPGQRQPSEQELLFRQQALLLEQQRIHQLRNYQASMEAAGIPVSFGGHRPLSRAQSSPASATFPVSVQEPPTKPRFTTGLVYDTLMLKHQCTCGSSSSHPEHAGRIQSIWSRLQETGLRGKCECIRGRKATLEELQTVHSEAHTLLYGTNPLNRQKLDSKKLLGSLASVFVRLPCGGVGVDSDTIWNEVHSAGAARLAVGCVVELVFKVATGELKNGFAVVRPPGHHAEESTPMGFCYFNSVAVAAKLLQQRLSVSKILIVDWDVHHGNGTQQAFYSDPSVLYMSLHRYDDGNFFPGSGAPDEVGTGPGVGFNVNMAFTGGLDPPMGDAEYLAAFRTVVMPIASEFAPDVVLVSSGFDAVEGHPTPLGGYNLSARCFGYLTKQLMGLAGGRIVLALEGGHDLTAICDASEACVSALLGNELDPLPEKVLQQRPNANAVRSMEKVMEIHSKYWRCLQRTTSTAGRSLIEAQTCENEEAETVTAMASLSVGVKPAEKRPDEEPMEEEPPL

For `CC(C)[C@@H]1NC(=O)[C@]2(C)CSC(=N2)c2csc(n2)CNC(=O)C[C@@H](/C=C/CCSSC[C@H](NC(=O)OC(C)(C)C)C(=O)OC(C)(C)C)OC1=O`, the IC50 result at Histone deacetylase 4 was “Not Active”; on Histone deacetylase 7, “Not Active”; in assay [2] it was 13 nM; on Histone deacetylase 5, “Not Active”; on Histone deacetylase 1, 0.4 nM. Also, the inhibition in assay [1] is 35%; in assay [3] it was below 20%; in assay [4], “Dose-dependent effect”.
Take `CC(C)[C@@H]1NC(=O)[C@]2(C)CSC(=N2)c2csc(n2)CNC(=O)C[C@@H](/C=C/CCSSCC/C=C/[C@@H]2CC(=O)NCc3nc(cs3)C3=N[C@@](C)(CS3)C(=O)N[C@@H](C(C)C)C(=O)O2)OC1=O`: the IC50 result was “Not Active” on Histone deacetylase 4; “Not Active” at Histone deacetylase 7; 12 nM in assay [2]; “Not Active” at Histone deacetylase 5; 0.3 nM on Histone deacetylase 1. Moreover, the figures for the inhibition in assay [1], in assay [3] and in assay [4] were 40%, below 20% and “Dose-dependent effect”, respectively.

The term IC50 denotes the point on the concentration scale where inhibition reaches its midpoint. A word on the inhibition: it is how much of the control response was suppressed.
